pKi: −log10 of the molar value. “And” between values parts separate entries of the source, which are not always exact repeats. Equal entries are not always repeated. “Also recorded” adds a separate entry of the source.
Legend:
[1] = test system: human imidazoline receptors (I1, I2); details: cited from earlier work
AgDI from E. faecalis = details: substrate, cited from earlier work
[2] = target: T1, E. coli agmatinase (EcAGM) (Escherichia coli, UniProt P60651); assay: E. coli agmatinase; assay type: biochemical; details: for pKi: Ki, EcAGM, competitive inhibition, pH 7.5, 100 mM HEPES, 2 mM MnCl2, substrate agmatine
T1 sequence (P60651 1-306): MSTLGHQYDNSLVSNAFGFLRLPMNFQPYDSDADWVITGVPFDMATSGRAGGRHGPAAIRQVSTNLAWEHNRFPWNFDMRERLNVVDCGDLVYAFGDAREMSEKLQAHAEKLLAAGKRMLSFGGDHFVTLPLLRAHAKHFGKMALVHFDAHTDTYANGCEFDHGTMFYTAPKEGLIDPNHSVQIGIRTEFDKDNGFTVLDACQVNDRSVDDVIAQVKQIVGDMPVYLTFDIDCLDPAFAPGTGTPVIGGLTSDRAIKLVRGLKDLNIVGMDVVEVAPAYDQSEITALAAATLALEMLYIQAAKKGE

[3] = test system: E. faecalis agmatine deiminase (AgDI); assay: Agmatine deiminase activity, GDH coupled enzyme assay; assay type: biochemical, Enterococcus faecalis; details: pH 7.5
Procedure, shortened: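 His-tagged, codon-optimized E. faecalis AgDI was expressed in E. coli (LB without added metal, 1 mM IPTG, 16°C, 20 h) and purified by Ni-affinity chromatography. Agmatine-initiated ammonia release was coupled to GDH (2.5 U/mL) with 5 mM 2-oxoglutarate, 0.3 mM NADH and 0.8 mM ADP in HEPES-NaOH pH 7.5. Initial rates came from continuous A340 (ε 6220 M⁻¹cm⁻¹, 0.56 cm path).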

[4] = target: C. butyricum agmatinase (CbAGM) (Clostridium butyricum, UniProt C4IHF6); assay type: biochemical; details: 5000 µM
[5] = test system: EcAGM, CbAGM, GpuA, AGMAT, ARG1 and ARG2; assay: HPLC analysis for metformin transformation by purified enzymes; assay type: in vitro ADME; details: 1 mM metformin, 10 μg purified enzyme, 20 mM CHES pH 9, overnight
Procedure, shortened: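 His-tagged enzymes were expressed in E. coli BL21(DE3) and purified by Ni-affinity IMAC. ARG2 and AGMAT were mitochondrial-signal truncations (ARG2 Δ1-24/Δ331-354, AGMAT Δ1-35). Metformin was incubated with each enzyme, then analysed by reversed-phase C18 HPLC with an isocratic mobile phase of 75:25 (v/v) acetonitrile:10 mM potassium phosphate pH 6.6, which separates guanylurea from metformin.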

[6] = cited from earlier work
[7] = 1000–2000 mg daily; cited from earlier work
type 2 diabetes patients = details: cited from earlier work
[8] = target: serine hydroxymethyltransferase 2; details: read-out: Ki, serine hydroxymethyltransferase 2; mixed inhibition; cited from earlier work
human PEN2 protein = details: cited from earlier work
complex IV = details: cited from earlier work

Chain of C. butyricum agmatinase (CbAGM) (C4IHF6 1-283): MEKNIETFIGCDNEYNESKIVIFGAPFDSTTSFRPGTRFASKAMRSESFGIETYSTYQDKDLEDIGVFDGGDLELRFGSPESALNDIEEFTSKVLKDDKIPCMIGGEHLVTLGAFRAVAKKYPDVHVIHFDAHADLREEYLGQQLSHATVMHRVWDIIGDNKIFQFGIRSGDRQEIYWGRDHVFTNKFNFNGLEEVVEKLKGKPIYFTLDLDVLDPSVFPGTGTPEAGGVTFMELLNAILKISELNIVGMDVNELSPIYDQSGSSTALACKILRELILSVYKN

NCCCCN=C(N)N [agmatine]
binding and agonism at human imidazoline receptors (I1, I2) [1]: micromolar range | Km (AgDI from E. faecalis; read-out: KM, AgDI from E. faecalis): 35 µM | kcat, AgDI from E. faecalis (AgDI from E. faecalis): 840 s⁻¹

[H]/N=C(/N)N/C(=N/[H])NCCc1ccccc1 [phenformin]
pKi [2]: 3.22

CC(C)=CCN=C(N)N [galegine]
pKi [2]: 5.15 | inhibition of agmatine deiminase (AgDI) ([3]; 5 mM galegine): not inhibited

CN(C)C(=N)N=C(N)N [metformin]
predicted reduction in the maximum velocity of EcAGM-like enzymes ([2]; 5 mM metformin, 20 μM agmatine, steady state Michaelis-Menten model): 83% | pKi [2]: 2.96 and 3.00 and ~3.00 | predicted reduction in the maximum velocity of CbAGM-like enzymes [4]: 27% | inhibition of agmatine deiminase (AgDI) ([3]; 50 mM metformin): not inhibited | inhibition of agmatine deiminase (AgDI) ([3]; 50 mM metformin, listed as Metformin): does not inhibit | transformation of metformin by ureohydrolase homologs [5]: No metabolism; also recorded: No transformation | concentration of metformin in the human gut [6]: 1000 to 10000 µM | fraction excreted into wastewater [7]: > 80% | effectiveness of intravenous administration in type 2 diabetes patients (type 2 diabetes patients): little or no effectiveness | pKi [8]: 1.89 | binding constant, human PEN2 protein (human PEN2 protein): micromolar range | inhibitory concentration, mitochondrial respiration proteins like complex IV (complex IV): hundreds of micromolar

CCCCNC(=N)NC(=N)N [buformin]
pKi [2]: 4.00
